# Measured values from different studies.
# Organism: Candida albicans
Compound,assay,system,conditions,measurement,result
CCCCCCCCCCCC(=O)ON=C1C=CC(=C(C#N)c2ccccc2)C=C1,"microbial killing, broth dilution",ATCC10231,48 h,MFC,512 µg/mL
CCS(=O)(=O)Oc1ccc(C=NNC(=O)CSc2nc3ccc(Cl)cc3c(=O)n2-c2ccccc2)cc1,"microbial growth, well diffusion",,20 µg/mL,inhibition zone,3 mm
C[C@@H]1[C@H](O)[C@@H](C)/C=C/C=C/C=C/C=C/C=C/C=C/C=C/[C@H](O[C@@H]2O[C@H](C)[C@@H](O)[C@H](N)[C@@H]2O)C[C@@H]2O[C@](O)(C[C@@H](O)C[C@@H](O)[C@H](O)CC[C@@H](O)C[C@@H](O)CC(=O)O[C@H]1C)C[C@H](O)[C@H]2C(=O)O,"microbial growth, broth dilution",SP3876,48 h,MIC,< 0.25 µM
N#CC(=C1C=CC(=NOC(=O)c2ccccc2)C=C1)c1ccccc1,"microbial killing, broth dilution",ATCC10231,48 h,MFC,256 µg/mL
C[C@@H]1[C@H](O)[C@@H](C)/C=C/C=C/C=C/C=C/C=C/C=C/C=C/[C@H](O[C@@H]2O[C@H](C)[C@@H](O)[C@H](N)[C@@H]2O)C[C@@H]2O[C@](O)(C[C@@H](O)C[C@@H](O)[C@H](O)CC[C@@H](O)C[C@@H](O)CC(=O)O[C@H]1C)C[C@H](O)[C@H]2C(=O)O,"microbial growth, well diffusion",,20 µg/mL,inhibition zone,4 mm
CC(=O)N1CCN(c2ccc(OCC3COC(Cn4ccnc4)(c4ccc(Cl)cc4Cl)O3)cc2)CC1 (stereo not shown),"microbial growth, broth dilution",17546,48 h,MIC,1 µM
COc1ccc(C=NNC(=O)CSc2nc3c(C)cccc3c(=O)n2-c2ccccc2)cc1OS(C)(=O)=O,"microbial growth, well diffusion",,20 µg/mL,inhibition zone,4 mm
COc1ccc(N=Nc2c(N)nn3c(-c4ccc(C)cc4)cc(-c4ccc(OCc5ccccc5)cc4)nc23)cc1,"microbial killing, broth dilution",ATCC10231,,MFC,125 µg/mL
OC(Cn1cncn1)(Cn1cncn1)c1ccc(F)cc1F,"microbial growth, broth dilution",SN152,24 h,MIC,2 µg/mL
OC(Cn1cncn1)(Cn1cncn1)c1ccc(F)cc1F,"microbial growth, broth dilution",CGMCC2,48 h,MIC,4 µM
CCS(=O)(=O)Oc1cc(C=NNC(=O)CSc2nc3c(C)cccc3c(=O)n2-c2ccccc2)ccc1OC,"microbial growth, well diffusion",,20 µg/mL,inhibition zone,4 mm
Cc1ccc(N=Nc2c(N)nn3c(-c4ccc(C)cc4)cc(-c4ccc(OCc5ccccc5)cc4)nc23)cc1,"microbial killing, broth dilution",ATCC10231,,MFC,125 µg/mL
C=CC(=O)ON=C1C=CC(=C(C#N)c2ccccc2)C=C1,"microbial killing, broth dilution",ATCC10231,48 h,MFC,4 µg/mL
Nc1nn2c(-c3ccco3)cc(-c3ccc(OCc4ccccc4)cc3)nc2c1N=Nc1ccc(F)cc1,"microbial killing, broth dilution",ATCC10231,,MFC,500 µg/mL
OC(Cn1cncn1)(Cn1cncn1)c1ccc(F)cc1F,microbial growth,,,IC50,1 µg/mL
Nc1ccc(S(=O)(=O)Nc2ncccn2)cc1,"microbial growth, well diffusion",,20 µg/mL,inhibition zone,3 mm
Cc1ccc(N=Nc2c(N)nn3c(-c4ccc(Cl)cc4Cl)cc(-c4ccc(OCc5ccccc5)cc4)nc23)cc1,"microbial killing, broth dilution",ATCC10231,,MFC,62.5 µg/mL
CCCS(=O)(=O)Oc1ccc(C=NNC(=O)CSc2nc3c(C)cccc3c(=O)n2-c2ccccc2)cc1OC,"microbial growth, well diffusion",,20 µg/mL,inhibition zone,4 mm
Cc1ccc(N=Nc2c(N)nn3c(-c4ccco4)cc(-c4ccc(OCc5ccccc5)cc4)nc23)cc1,"microbial killing, broth dilution",ATCC10231,,MFC,125 µg/mL
